Activity calls are given as the source filed them. No cut-off for these calls is given here.

Consider four compounds from ChEMBL document CHEMBL3046500, “Secondary metabolites from Glycine soja and their growth inhibitory effect against Spodoptera litura” (J Agric Food Chem, 2011).

For series [1], the system named is Spodoptera litura. In words: Drug metabolism in fourth instar larval stage of Spodoptera litura assessed in excrements after feeding diet containing compound by HPLC analysis. In kind it is ADME, organism-based. The note with it: in vivo, po. In a few lines:
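Excrement from treated and control larvae was collected separately, extracted with methanol under ultrasonication (3 × 20 min), centrifuged, and the supernatant run on RP-18 HPLC (250 × 4.6 mm, 5 μm) at 30 °C and 1.0 mL/min. Elution used a water/methanol gradient set per analyte over 0–30 min, then 95% methanol. DAD read at 210/238/254/280 nm; TLC (CHCl3/MeOH 4:1) for a non-UV-absorbing analyte.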

The subject of series [2] is Spodoptera litura. Put plainly: Insecticidal activity against fourth instar larval stage of Spodoptera litura in glandless fresh cabbage leaves assessed as growth inhibition measured 3 days after feeding diet containing compound. In kind it is functional, organism-based. In a few lines: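 Larvae starved 4 h, weighed, then placed on treated material for 4 h. They were then moved to fresh untreated leaves or artificial diet. This was repeated every 24 h, with each larva's weight recorded. Seven replicates per treatment; whole experiment run three times.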

Series [3] deals with Spodoptera litura. In words: Antifeedant activity against fourth instar larval stage of Spodoptera litura on fresh cabbage leaves. Format: functional, organism-based.

Regarding `O=c1c(-c2ccc(O)cc2)coc2cc(O)cc(O)c12` [GENISTEIN], the Drug metabolism entry in the series on Spodoptera litura [1] is “Active”. For the same compound, the “growth inhibition (GI)” value in the series with Spodoptera litura [2] was “inactive”. In addition, in the series with Spodoptera litura [3], the result was inactive.
`CO[C@H]1[C@H](O)[C@@H](O)[C@@H](O)[C@H](O)[C@@H]1O` [METHYLINOSITOL]: the Drug metabolism entry in the series with Spodoptera litura [1] is listed as “Active”. The “growth inhibition (GI)” value in the series on Spodoptera litura [2] is “inactive”. The outcome with Spodoptera litura [3] was inactive.
With `O=c1c(-c2ccc(O)cc2)coc2cc(O[C@@H]3O[C@H](CO)[C@@H](O)[C@H](O)[C@H]3O)cc(O)c12` [GENISTIN], in the series with Spodoptera litura [1], the Drug metabolism entry was “Active”. For the same compound, the “growth inhibition (GI)” value with Spodoptera litura [2] was “inactive”. For the same compound, the result in the series on Spodoptera litura [3] was inactive.
With `O=c1c(-c2ccc(O)cc2)coc2cc(O)ccc12` [DAIDZEIN], the Drug metabolism result in the series on Spodoptera litura [1] is given as “Not Active”. In addition, the “growth inhibition (GI)” value in the series on Spodoptera litura [2] is “Active”. In addition, the result in the series on Spodoptera litura [3] was inactive.
